In the EternaBench riboswitch data:

Tested on: MS2 coat protein
Experiment: apparent Kd, MS2 coat protein; higher = weaker binding; RNA-MaP array; theophylline 2 mM where present
In short: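 Designs were transcribed by stalled E. coli RNA polymerase on Illumina sequencing-chip clusters. They were titrated with SNAP-549-labelled MS2 coat protein from 0.7 or 1.5 nM, doubling to 3 µM, in 100 mM Tris-HCl pH 7.5, 80 mM KCl, 4 mM MgCl2, BSA, DTT, yeast tRNA and Tween-20, without and then with constant ligand. The apparent Kd is the median of filtered per-cluster fits after normalisation of green signal to red-channel RNA signal and control-cluster median Fmax.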

[1] = designed as: ON switch for theophylline, no ligand
[2] = ligand present: theophylline, designed as: ON switch for theophylline
[3] = designed as: OFF switch for theophylline, no ligand
[4] = ligand present: theophylline, designed as: OFF switch for theophylline

| Sequence | apparent Kd [1] [nM] | apparent Kd [2] [nM] | apparent Kd [3] [nM] | apparent Kd [4] [nM] |
| --- | --- | --- | --- | --- |
| GCACUACAUGAGGAUCACCCAUGUGCAGAUACCAGAGGUGUAUGCCUCCCUUGGCAGCUGAGUAGGUCUGGAGGGCUAUUGGUUU | 17.6 | 23.5 |  |  |
| GGAAUAACGAUUGAUACCAGCAUGUUAACAUGAGGAUCACCCAUGUUAAGGAUAACAUAAUGCCCUUGGCAGCAACGGAAACCCG | 21.3 | 12.9 |  |  |
| GGGCCUGUAGGCAGGCCCACAGCGGGUGAUACCAGCAAUAAAACUUGCCCUUGGCAGCACACAGCUACAUGAGGAUCACCCAUGU | 41.2 | 70.5 |  |  |
| GGUAGCAGGACUGAUACCAGUCCAGCGAAUCAUACGACGCAACAUGAGGAUCACCCAUGUGACCCUUGGCAGCAGACUGCUACCG | 24.7 | 14.5 |  |  |
| GGUCUCUGGAGCGAUACCAGCUUGAUCGUACUGGCCUGGUACAUGAGGAUCACCCAUGUAAGCCCUUGGCAGCGCUCCAGAGACC |  |  | 12.3 | 28.1 |
| GUGGAGACACGAGAUACCAGUCUCUAUAACAUGAGGAUCACCCAUGUAAUGCUCCUCAGGGACCCUUGGCAGCUCAGUAUGAUGA |  |  | 32.9 | 134 |
| UAACAUGAGGAUCACCCAUGUAUAGUCGAUACCAGCUCAAGGAAGAGCCCUUGGCAGCGACACUGCCAAGCAUGGGUCAUGGCAG | 21.1 | 33.4 |  |  |
| UACAUGAGGAUCACCCAUGUAUAGAGGGAUACCAGUGUCAGUGAGCACCCUUGGCAGCCCGCGAACAAUGGGUGCGCUAUAUAGU |  |  | 26.3 | 62.2 |
| UACAUGAGGAUCACCCAUGUAUGAAUGGAUACCAGAUAAAAUAAGGUCCCUUGGCAGCUAGUGAAUCGAGGGUGGGUAUCAUGAU |  |  | 11.2 | 10.3 |
| UAUAACAUGAGGAUCACCCAUGUAAGUGAUACCAGAUAAAUAAUAGUCCCUUGGCAGCAUAUUGGGAAAAUGUAUAAUAUAUAUU | 57.8 | 57.4 |  |  |
| UAUACAUGAGGAUCACCCAUGUGCCAUGAUACCAGACAUGAAAAUGUCCCUUGGCAGCAUGGGAAAUGUAUAGCGGGAAACCCGA | 72.6 | 704 |  |  |
| UCAUAUUAGAUAGAUGUAAGGUAUCAUGAUACCAGUAGAUAAUUAUACCCUUGGCAGCAUAACAUGAGGAUCACCCAUGUACAUG |  |  | 21.3 | 20.9 |
| UCCUCCUCCGCAAGGAGGAGGAGUUGCGAUACCAGCACGGCAACGUGCCCUUGGCAGCGCACAUGAGGAUCACCCAUGUCAUGUU |  |  | 19.4 | 24.3 |
| UCGUGUAUAUCGGAUACCAGUGAGAAGGAUACAUGAGGAUCACCCAUGUGAGUUGAUGUACACCCUUGGCAGCUGUAUAUAUCUA | 49.9 | 26.2 |  |  |
| UCUUGGUCCGCAAGGACCUUGAGUUGCGAUACCAGCACGGUAACGUGCCCUUGGCAGCGCACAUGAGGAUCACCCAUGUGGUGUU |  |  | 261 | 236 |
| UGACAUUGCUCAGAUACCAGACAUGAGGAUCACCCAUGUGCCAAAUAAACGUACAUAAAUGUCCCUUGGCAGCUGAGCAAUGUCU |  |  | 57.5 | 890 |
| UUUACAUGAGGAUCACCCAUGUGCCAUGAUACCAGACAUGAAAAUGUCCCUUGGCAGCAUGAAGGUACCUCAUCGGGAAACCGAA | 134 | 247 |  |  |
| UUUACAUGAGGAUCACCCAUGUGCCAUGAUACCAGACAUGAAAAUGUCCCUUGGCAGCAUGAGUGAUUCAUCCGAAAGGAUGUUU | 121 | 673 |  |  |
| UUUACAUGAGGAUCACCCAUGUUCCAUGAUACCAGACAUGAAAAUGUCCCUUGGCAGCAUGAAUGAUUCAUAGGAUAAUUAUGGG | 98.7 | 52.9 |  |  |
| UUUGAUAGGACAGAUACCAGCGUGUUGUUGAACAUGAGGAUCACCCAUGUAGUGAUCGAGCGCCCUUGGCAGCUGGUUUGUUAGG | 382 | 306 |  |  |
